According to article PMC10401071 (Cancer Discovery, 2023):
Like-named read-outs stand apart in the source and are kept apart here.

Tests used:
[1] = test system: growth differentiation factor 15 (GDF-15); type: in vivo, human; details: all dose-escalation cohorts, both arms
Outline: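 Blood drawn for GDF-15, a circulating downstream p53 marker measured as a target-engagement surrogate. Dosing was oral, day 1 every 21 days or days 1 and 8 every 28 days. Cycle 1 sampling: 5 min pre-dose; 1, 2, 3, 4, 5, 6 and 8 h post-dose on day 1; once on days 2, 3, 4, 5 and 8. All dose-escalation cohorts, both arms.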

[2] = type: in vivo, human
Outline: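 Adults with advanced solid tumours (ECOG 0–1; TP53 wild-type or unknown) received oral test compound on day 1 of 21-day cycles or days 1 and 8 of 28-day cycles, until progression or unacceptable toxicity. Antiemetic prophylaxis followed guidelines. AE incidence and severity were graded per NCI CTCAE v5.0 and summarised descriptively.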

For `Cc1c(C(=O)O)ccc2c3n(nc12)[C@@H]1[C@H](C3)N(CC2CC2)[C@@]2(C(=O)Nc3cc(Cl)ccc32)[C@H]1c1cccc(Cl)c1F` [brigimadlin], the “growth differentiation factor 15 levels (target engagement)” value [1] was “time- and dose-dependent increases”, the “Any AE” value ([2]; All patients (N = 54)) was 54 (100.0) n (%) and the “Any AE (any cause) leading to study drug discontinuation” value ([2]; All patients (N = 54)) was 3 (5.6) n (%). For the same compound, the “Any AE (any cause) leading to study drug dose reduction” value ([2]; All patients (N = 54)) was 19 (35.2) n (%), the “Any TRAE” value ([2]; All patients (N = 54)) was 50 (92.6) n (%) and the “Any grade ≥3 AE” value ([2]; All patients (N = 54)) was 33 (61.1) n (%). For the same compound, the “Any grade ≥3 TRAE” value ([2]; All patients (N = 54)) was 25 (46.3) n (%), the “Serious AEs (any cause)” value ([2]; All patients (N = 54)) was 18 (33.3) n (%) and the “TRAE Alopecia, All grades” value ([2]; All patients (N = 54)) was 12 (22.2) n (%). For the same compound, the “TRAE Alopecia, Grade ≥3” value ([2]; All patients (N = 54)) was 0 n (%), the “TRAE Anemia, All grades” value ([2]; All patients (N = 54)) was 16 (29.6) n (%) and the “TRAE Anemia, Grade ≥3” value ([2]; All patients (N = 54)) was 5 (9.3) n (%). For the same compound, the “TRAE Decreased appetite, All grades” value ([2]; All patients (N = 54)) was 17 (31.5) n (%), the “TRAE Decreased appetite, Grade ≥3” value ([2]; All patients (N = 54)) was 0 n (%) and the “TRAE Decreased lymphocyte count, All grades” value ([2]; All patients (N = 54)) was 7 (13.0) n (%). For the same compound, the “TRAE Decreased lymphocyte count, Grade ≥3” value ([2]; All patients (N = 54)) was 4 (7.4) n (%), the “TRAE Decreased weight, All grades” value ([2]; All patients (N = 54)) was 4 (7.4) n (%) and the “TRAE Decreased weight, Grade ≥3” value ([2]; All patients (N = 54)) was 0 n (%). The “TRAE Decreased white blood cell count, All grades” value ([2]; All patients (N = 54)) was 13 (24.1) n (%), the “TRAE Decreased white blood cell count, Grade ≥3” value ([2]; All patients (N = 54)) was 7 (13.0) n (%) and the “TRAE Diarrhea, All grades” value ([2]; All patients (N = 54)) was 16 (29.6) n (%). The “TRAE Diarrhea, Grade ≥3” value ([2]; All patients (N = 54)) was 0 n (%), the “TRAE Dysgeusia, All grades” value ([2]; All patients (N = 54)) was 10 (18.5) n (%) and the “TRAE Dysgeusia, Grade ≥3” value ([2]; All patients (N = 54)) was 0 n (%). The “TRAE Fatigue, All grades” value ([2]; All patients (N = 54)) was 25 (46.3) n (%), the “TRAE Fatigue, Grade ≥3” value ([2]; All patients (N = 54)) was 1 (1.9) n (%) and the “TRAE Gastroesophageal reflux disease, All grades” value ([2]; All patients (N = 54)) was 5 (9.3) n (%). The “TRAE Gastroesophageal reflux disease, Grade ≥3” value ([2]; All patients (N = 54)) was 0 n (%), the “TRAE Increased alanine aminotransferase, All grades” value ([2]; All patients (N = 54)) was 3 (5.6) n (%) and the “TRAE Increased alanine aminotransferase, Grade ≥3” value ([2]; All patients (N = 54)) was 0 n (%). The “TRAE Increased aspartate aminotransferase, All grades” value ([2]; All patients (N = 54)) was 5 (9.3) n (%), the “TRAE Increased aspartate aminotransferase, Grade ≥3” value ([2]; All patients (N = 54)) was 0 n (%) and the “TRAE Nausea, All grades” value ([2]; All patients (N = 54)) was 40 (74.1) n (%). The “TRAE Nausea, Grade ≥3” value ([2]; All patients (N = 54)) was 4 (7.4) n (%), the “TRAE Neutropenia, All grades” value ([2]; All patients (N = 54)) was 16 (29.6) n (%) and the “TRAE Neutropenia, Grade ≥3” value ([2]; All patients (N = 54)) was 13 (24.1) n (%). The “TRAE Thrombocytopenia, All grades” value ([2]; All patients (N = 54)) was 24 (44.4) n (%), the “TRAE Thrombocytopenia, Grade ≥3” value ([2]; All patients (N = 54)) was 14 (25.9) n (%) and the “TRAE Vomiting, All grades” value ([2]; All patients (N = 54)) was 28 (51.9) n (%). The “TRAE Vomiting, Grade ≥3” value ([2]; All patients (N = 54)) was 1 (1.9) n (%), the “patients with neutropenia leading to dose reduction” value ([2]; D1D8q4w) was “four” and the “patients with thrombocytopenia leading to dose reduction” value ([2]; D1D8q4w) was “four”. The “serious AE thrombocytopenia” value ([2]; D1D8q4w) was “three”, the “Any AE” value ([2]; D1D8q4w (n = 25)) was 25 (100.0) n (%) and the “Any AE (any cause) leading to study drug discontinuation” value ([2]; D1D8q4w (n = 25)) was 1 (4.0) n (%). The “Any AE (any cause) leading to study drug dose reduction” value ([2]; D1D8q4w (n = 25)) was 8 (32.0) n (%), the “Any TRAE” value ([2]; D1D8q4w (n = 25)) was 23 (92.0) n (%) and the “Any grade ≥3 AE” value ([2]; D1D8q4w (n = 25)) was 12 (48.0) n (%). The “Any grade ≥3 TRAE” value ([2]; D1D8q4w (n = 25)) was 8 (32.0) n (%), the “Serious AEs (any cause)” value ([2]; D1D8q4w (n = 25)) was 9 (36.0) n (%) and the “TRAE Alopecia, All grades” value ([2]; D1D8q4w (n = 25)) was 6 (24.0) n (%). For the same compound, the “TRAE Alopecia, Grade ≥3” value ([2]; D1D8q4w (n = 25)) was 0 n (%), the “TRAE Anemia, All grades” value ([2]; D1D8q4w (n = 25)) was 4 (16.0) n (%) and the “TRAE Anemia, Grade ≥3” value ([2]; D1D8q4w (n = 25)) was 2 (8.0) n (%). For the same compound, the “TRAE Decreased appetite, All grades” value ([2]; D1D8q4w (n = 25)) was 7 (28.0) n (%), the “TRAE Decreased appetite, Grade ≥3” value ([2]; D1D8q4w (n = 25)) was 0 n (%) and the “TRAE Decreased lymphocyte count, All grades” value ([2]; D1D8q4w (n = 25)) was 2 (8.0) n (%). The “TRAE Decreased lymphocyte count, Grade ≥3” value ([2]; D1D8q4w (n = 25)) was 1 (4.0) n (%), the “TRAE Decreased weight, Grade ≥3” value ([2]; D1D8q4w (n = 25)) was 0 n (%) and the “TRAE Decreased white blood cell count, All grades” value ([2]; D1D8q4w (n = 25)) was 4 (16.0) n (%). The “TRAE Decreased white blood cell count, Grade ≥3” value ([2]; D1D8q4w (n = 25)) was 2 (8.0) n (%), the “TRAE Diarrhea, All grades” value ([2]; D1D8q4w (n = 25)) was 8 (32.0) n (%) and the “TRAE Diarrhea, Grade ≥3” value ([2]; D1D8q4w (n = 25)) was 0 n (%). For the same compound, the “TRAE Dysgeusia, All grades” value ([2]; D1D8q4w (n = 25)) was 5 (20.0) n (%), the “TRAE Dysgeusia, Grade ≥3” value ([2]; D1D8q4w (n = 25)) was 0 n (%) and the “TRAE Fatigue, All grades” value ([2]; D1D8q4w (n = 25)) was 10 (40.0) n (%). The “TRAE Fatigue, Grade ≥3” value ([2]; D1D8q4w (n = 25)) was 0 n (%), the “TRAE Gastroesophageal reflux disease, All grades” value ([2]; D1D8q4w (n = 25)) was 3 (12.0) n (%) and the “TRAE Gastroesophageal reflux disease, Grade ≥3” value ([2]; D1D8q4w (n = 25)) was 0 n (%). For the same compound, the “TRAE Increased alanine aminotransferase, All grades” value ([2]; D1D8q4w (n = 25)) was 0 n (%) and the “TRAE Increased alanine aminotransferase, Grade ≥3” value ([2]; D1D8q4w (n = 25)) was 0 n (%).
